Measurements as given in ChEMBL document CHEMBL1765045, “Fine-tuning the selectivity of aldosterone synthase inhibitors: structure-activity and structure-selectivity insights from studies of heteroaryl substituted 1,2,5,6-tetrahydropyrrolo[3,2,1-ij]quinolin-4-one derivatives” (J Med Chem, 2011).

Experiments:
[1] = target: T1, CYP1A2 (Homo sapiens, UniProt P05177); experiment: Inhibition of CYP1A2 at 1 uM; format: ADME
T1 sequence (P05177 whole entry): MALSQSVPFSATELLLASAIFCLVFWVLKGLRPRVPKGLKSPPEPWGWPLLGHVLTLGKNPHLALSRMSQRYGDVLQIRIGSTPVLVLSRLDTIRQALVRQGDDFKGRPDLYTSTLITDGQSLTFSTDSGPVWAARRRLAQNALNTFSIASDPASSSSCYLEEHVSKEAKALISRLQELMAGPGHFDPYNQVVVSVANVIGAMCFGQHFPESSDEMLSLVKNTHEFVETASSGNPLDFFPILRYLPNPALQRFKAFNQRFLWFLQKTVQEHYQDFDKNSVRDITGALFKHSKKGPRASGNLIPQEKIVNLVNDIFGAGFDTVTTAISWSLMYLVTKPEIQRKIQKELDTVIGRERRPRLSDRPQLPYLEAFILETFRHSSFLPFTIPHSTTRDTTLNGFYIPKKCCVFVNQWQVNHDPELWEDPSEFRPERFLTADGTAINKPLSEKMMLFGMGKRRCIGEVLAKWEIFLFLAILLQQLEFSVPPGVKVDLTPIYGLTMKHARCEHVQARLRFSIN
Procedure, shortened: (§1)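 Recombinant human CYP1A2, 2B6, 2C9, 2C19, 2D6 or 3A4 in baculovirus-infected insect microsomes (Supersomes), run per manufacturer's protocol. Inhibitor at 1 and 10 μM; percent inhibition is the mean of two experiments.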

[2] = target: T2, aromatase (CYP19) (Homo sapiens, UniProt P11511); experiment: Inhibition of aromatase at 0.5 uM
T2 sequence (P11511 whole entry): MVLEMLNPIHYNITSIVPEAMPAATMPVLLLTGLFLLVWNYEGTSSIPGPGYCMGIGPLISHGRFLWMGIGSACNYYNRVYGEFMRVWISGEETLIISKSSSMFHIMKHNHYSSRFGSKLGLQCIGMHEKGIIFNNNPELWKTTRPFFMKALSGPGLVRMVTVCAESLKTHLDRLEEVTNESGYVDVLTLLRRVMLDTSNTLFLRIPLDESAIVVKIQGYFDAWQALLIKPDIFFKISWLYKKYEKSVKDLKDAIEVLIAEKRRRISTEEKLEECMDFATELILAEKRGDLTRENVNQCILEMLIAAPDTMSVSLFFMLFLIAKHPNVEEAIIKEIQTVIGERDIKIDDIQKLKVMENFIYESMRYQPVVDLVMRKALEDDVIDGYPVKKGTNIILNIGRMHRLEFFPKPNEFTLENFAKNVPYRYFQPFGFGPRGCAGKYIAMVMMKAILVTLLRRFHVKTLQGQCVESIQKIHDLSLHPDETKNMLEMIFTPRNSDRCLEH
Procedure, shortened: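 Human placental microsomes as CYP19 source, [1β-3H]androstenedione substrate at 500 nM, inhibitor at 500 nM. Modified Thompson–Siiteri method, with fadrozole as reference.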

[3] = target: T3, Cytochrome P450 11B2, mitochondrial (Homo sapiens, UniProt P19099); experiment: Inhibition of human CYP11B2 expressed in hamster V79 MZh cells assessed as conversion of [4-14C]-11-deoxycorticosterone substrate at 500 nM by HPTLC assay; format: cell-based; details: V79MZh
T3 sequence (P19099 whole entry): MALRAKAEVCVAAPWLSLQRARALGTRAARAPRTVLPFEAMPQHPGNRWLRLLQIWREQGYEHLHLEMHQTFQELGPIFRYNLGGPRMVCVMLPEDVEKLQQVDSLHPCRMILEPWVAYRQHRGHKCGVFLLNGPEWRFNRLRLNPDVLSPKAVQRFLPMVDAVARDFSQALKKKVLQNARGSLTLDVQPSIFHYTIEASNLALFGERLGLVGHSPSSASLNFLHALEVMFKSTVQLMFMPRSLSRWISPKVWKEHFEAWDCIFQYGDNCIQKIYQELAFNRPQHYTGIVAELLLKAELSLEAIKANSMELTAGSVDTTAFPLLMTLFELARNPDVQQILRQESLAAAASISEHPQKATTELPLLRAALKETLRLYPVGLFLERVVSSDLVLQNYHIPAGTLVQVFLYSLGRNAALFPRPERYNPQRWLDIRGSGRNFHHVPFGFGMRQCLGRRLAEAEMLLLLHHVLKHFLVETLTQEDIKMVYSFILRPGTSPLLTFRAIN
Procedure, shortened: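 V79 MZh cells expressing human CYP11B2 given [4-14C]-11-deoxycorticosterone, 100 nM, with inhibitor at a single 500 nM concentration. Ethyl acetate extraction, then HPTLC/phosphoimager readout of conversion. Percent inhibition is the mean of at least three experiments.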

[4] = target: CYP3A4 (Homo sapiens, UniProt P08684); experiment: Inhibition of human CYP3A4 expressed in baculovirus-infected insect microsomes at 1 uM; format: ADME, Microsome; procedure, shortened: as §1
[5] = target: T3, Cytochrome P450 11B2, mitochondrial; experiment: Inhibition of human CYP11B2 expressed in hamster V79 MZh cells assessed as conversion of [4-14C]-11-deoxycorticosterone substrate by HPTLC assay; format: cell-based
Procedure, shortened: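 Hamster V79 MZh fibroblasts expressing human CYP11B2 incubated with [4-14C]-11-deoxycorticosterone (100 nM) and inhibitor at ≥3 concentrations; reaction stopped with ethyl acetate, steroids extracted after shaking and centrifugation (10000g, 2 min). Substrate conversion read by HPTLC with phosphoimaging.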

[6] = target: CYP2D6 (Homo sapiens, UniProt P10635); experiment: Inhibition of human CYP2D6 expressed in baculovirus-infected insect microsomes at 1 uM; format: ADME, Microsome; procedure, shortened: as §1
[7] = species: Homo sapiens; experiment: Selectivity ratio of IC50 for human CYP11B1 to IC50 for human CYP11B2
Procedure, shortened: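 Ratio of IC50 values from V79 MZh cell assays for human CYP11B1 and CYP11B2, IC50 CYP11B1/IC50 CYP11B2. Both assays used [4-14C]-11-deoxycorticosterone, 100 nM, inhibitor at ≥3 concentrations and HPTLC/phosphoimager readout of conversion.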

CYP3A4, sequence (P08684 whole entry): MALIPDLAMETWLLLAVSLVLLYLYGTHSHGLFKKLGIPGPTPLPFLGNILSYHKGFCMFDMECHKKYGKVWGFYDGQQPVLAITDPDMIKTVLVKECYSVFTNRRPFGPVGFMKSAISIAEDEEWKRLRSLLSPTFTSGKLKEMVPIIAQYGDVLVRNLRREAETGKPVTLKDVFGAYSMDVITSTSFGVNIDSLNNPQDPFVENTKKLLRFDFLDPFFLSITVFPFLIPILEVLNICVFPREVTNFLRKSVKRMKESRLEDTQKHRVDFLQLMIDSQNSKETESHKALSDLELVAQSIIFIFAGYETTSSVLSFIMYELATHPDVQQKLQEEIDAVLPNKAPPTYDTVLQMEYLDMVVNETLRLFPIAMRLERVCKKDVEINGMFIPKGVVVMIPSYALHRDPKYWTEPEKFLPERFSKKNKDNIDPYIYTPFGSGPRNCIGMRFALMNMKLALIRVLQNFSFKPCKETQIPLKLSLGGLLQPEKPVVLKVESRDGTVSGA
CYP2D6, sequence (P10635 whole entry): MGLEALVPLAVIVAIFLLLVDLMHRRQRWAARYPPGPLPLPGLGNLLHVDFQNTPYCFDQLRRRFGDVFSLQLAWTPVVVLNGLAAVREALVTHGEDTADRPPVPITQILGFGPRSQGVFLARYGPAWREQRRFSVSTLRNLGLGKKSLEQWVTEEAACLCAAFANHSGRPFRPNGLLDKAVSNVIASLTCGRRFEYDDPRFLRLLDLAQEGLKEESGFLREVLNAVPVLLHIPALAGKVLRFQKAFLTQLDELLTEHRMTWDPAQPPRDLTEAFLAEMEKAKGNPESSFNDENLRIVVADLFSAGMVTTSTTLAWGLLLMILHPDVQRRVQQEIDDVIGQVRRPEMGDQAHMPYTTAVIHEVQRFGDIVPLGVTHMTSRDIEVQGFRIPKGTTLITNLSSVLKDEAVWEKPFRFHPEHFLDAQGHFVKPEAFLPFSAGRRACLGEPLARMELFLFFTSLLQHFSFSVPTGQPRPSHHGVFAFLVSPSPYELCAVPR

inhibition at 1 µM [1] | inhibition at 0.5 µM [2] | inhibition at 0.5 µM [3] | inhibition at 1 µM [4] | IC50 [5] | inhibition at 1 µM [6] | Ratio IC50 [7] | Compound
41% | 69% | 95% | 6% | 2.4 nM |  |  | O=C1CCc2cc(-c3cccnc3)cc3c2N1CCC3
 |  | 98% | 14% | 0.6 nM | 9% |  | COc1cncc(-c2cc3c4c(c2)CCN4C(=O)CC3)c1
 |  | 90% | < 5% | 1.1 nM | < 5% | 650 | O=C1CCc2cc(-c3cccnc3)cc3c2N1CC3
 |  | 97% | 37% | 1.4 nM | < 5% |  | O=C1CCc2cc(-c3cncc(-c4cccc(F)c4)c3)cc3c2N1CC3
